Not all results are given here.
PGC1a acetyl up: raises PGC1a acetylation signal in U2OS cells | U2OS PGC1a acetylation AlphaScreen, overnight | activation, % at 15.6 µM | AID 651723 | actives 0.21% (n = 350,000);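 active = every replicate reaching activation of at least 50%, whatever the mean replicate activation; inconclusive = replicates that disagree or another doubt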;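 also: hits raise the AlphaScreen acetylation signal above neutral controls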
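Test system: U2OS cells expressing flag-PGC1a plus GCN5; Amount: 7000 U2OS cells per well; Compound: single test concentration per compound; Incubation: compound overnight at 37 °C, each detection step 1 h RT; Signal: AlphaScreen lysate read.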
G6PC hep suppr: PGC-1a acetylation activator altering hepatocyte G6PC expression; 240 tested, under 10 active; G6PC suppression (normalized activity, % of positive control; higher = more suppression), % at 26 µM; shares compounds with PGC1a acetyl up; primary mouse hepatocytes, G6PC mRNA qPCR, forskolin;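 active = dose curves showing G6PC suppression whose half-maximal dose is at most twice the top valid dose; inconclusive = flat curves with moderate negative activity, or unreliable fits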;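 also: G6PC expression relative to GAPDH housekeeping gene as delta delta Ct; 0% = median of neutral control wells and 100% = median of positive control wells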
Hep PCK1 suppr: hepatocyte PCK1 expression change via PGC-1a acetylation activation; shares compounds with PGC1a acetyl up; primary mouse hepatocytes, PCK1 mRNA qPCR, forskolin-stimulated; PCK1 expression decrease, unspecified at 26 µM; 230 tested, under 10 active; AID 743465;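 active = compounds lowering PCK1 expression whose fitted half-maximal concentration is at most twice the top tested dose; inconclusive = flat fit with moderate opposite-direction effect, or poor fit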;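 also: values are delta delta Ct of PCK1 relative to GAPDH; higher delta delta Ct means lower PCK1 expression so positive values indicate hits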
Hep PGC-1a down: PGC-1a acetylation activators affecting PGC-1a expression in hepatocytes. primary mouse hepatocytes, PGC-1a mRNA qPCR, forskolin; top dose 26 µM. 240 tested, under 10 active. shares compounds with PGC1a acetyl up. AID 743467. max activity (PGC-1a expression decrease), %;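 active = compound lowering PGC-1a expression with fitted half-maximal concentration at most twice its top tested dose; inconclusive = flat curve with moderate opposite-direction effect, or poor fit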;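 also: 0% = neutral control wells median and 100% = positive control wells median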
* marks the source's active call; other numbers are inactive results.

What do the screens show for `CC(=O)Nc1cc(OC(C)=O)c2nonc2c1OC(C)=O`?
PGC1a acetyl up: -44

What do the screens show for `C=CC(=O)N1C/C(=C/c2ccccc2)C(=O)/C(=C\c2ccccc2)C1`?
PGC1a acetyl up: -73

Results for CC1OC(CC(=O)O)CC2=C1C(=O)c1c(O)cccc1C2=O (stereo unspecified) ?
PGC1a acetyl up: -75

How did CC12CCC(C1)C(C)(C)C2NS(=O)(=O)c1ccc(F)cc1 (stereo unspecified) do in these assays?
PGC1a acetyl up: inconclusive; G6PC hep suppr: 19; Hep PGC-1a down: inconclusive

What do the screens show for `COc1ccc(CCNCc2ccc(-c3ccccc3)cc2)cc1OC`?
PGC1a acetyl up: -45

What do the screens show for `O=C(Nc1ccccc1)Nc1cc(Cl)cc(Cl)c1`?
PGC1a acetyl up: -39

What do the screens show for `CN1C[C@H](C(=O)N[C@]2(C)O[C@@]3(O)[C@@H]4CCCN4C(=O)[C@H](Cc4ccccc4)N3C2=O)CC2c3cccc4[nH]cc(c34)C[C@H]21` (stereo partly specified)?
PGC1a acetyl up: -43

How did CCOc1ccc(N(C)S(=O)(=O)c2cc(-c3cc(C)no3)ccc2OC)cc1 do in these assays?
PGC1a acetyl up: 54*; G6PC hep suppr: 23; Hep PCK1 suppr: 61; Hep PGC-1a down: 57

Results for CC(Oc1ccc(Cl)cc1Cl)c1nc(-c2ccc(NC(=O)c3cccnc3)cc2)no1 (stereo unspecified) ?
PGC1a acetyl up: 88*; G6PC hep suppr: 555; Hep PCK1 suppr: 259; Hep PGC-1a down: inconclusive

How did Cc1c(Cl)cccc1NS(=O)(=O)c1ccc2c(c1)C1C=CCC1C(c1ccc(C(=O)O)cc1)N2 (stereo unspecified) do in these assays?
PGC1a acetyl up: -107

What do the screens show for `COc1ccc(C2CC(=O)N(C)c3ccccc3S2)cc1` (stereo unspecified)?
PGC1a acetyl up: -41; G6PC hep suppr: 39; Hep PCK1 suppr: 45; Hep PGC-1a down: 57

How did O=C(Nc1cccc2c1CCCC2)c1ccccc1Br do in these assays?
PGC1a acetyl up: -50

Bioassay records as filed in PubChem BioAssay.
